Calls of active or inactive are those of the source. The rule behind the calls is not given here.
Legend:
[1] = target: Neuronal acetylcholine receptor; alpha4/beta2 (Rattus norvegicus, UniProt P09483+P12390); experiment: Displacement of [3H]epibatidine from Sprague-Dawley rat brain alpha4beta2 nAChR after 90 mins by liquid scintillation counting analysis
Summary of the method: (§1)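 Radioligand competition binding gave Ki values, reported as mean ± SEM from 2–10 independent experiments.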

[2] = target: Neuronal acetylcholine receptor subunit alpha-7 (Rattus norvegicus, UniProt Q05941); experiment: Displacement of [3H]methyllycaconitine from Sprague-Dawley rat brain alpha7 nAChR after 120 mins by liquid scintillation counting analysis; assay type: tissue-based; summary of the method: as §1
[3] = target: T1, Neuronal acetylcholine receptor; alpha4/beta2 (Homo sapiens) (UniProt P17787+P43681); experiment: Partial agonist activity at human alpha4beta2 nAChR expressed in Xenopus oocytes at 1 uM incubated for 8 secs followed by compound washout measured after 241 secs by two-electrode voltage clamp technique; assay type: cell-based
[4] = target: T2, Neuronal acetylcholine receptor; alpha3/beta4 (Homo sapiens) (UniProt P30926+P32297); experiment: Agonist activity at human alpha3beta4 nAChR expressed in Xenopus oocytes at 10 uM incubated for 8 secs followed by compound washout measured after 241 secs by two-electrode voltage clamp technique; assay type: cell-based
[5] = target: T3, Nicotinic acetylcholine receptor alpha1/beta1/epsilon/delta (Mus musculus) (UniProt P04756+P09690+P02716+P20782); experiment: Antagonist activity at mouse muscle alpha1beta1epsilondelta nAChR expressed in Xenopus oocytes assessed as inhibition of acetylcholine-induced effect at 1 uM incubated for 8 secs followed by compound washout measured after 241 secs by two-electrode voltage clamp technique; assay type: cell-based
[6] = target: Neuronal acetylcholine receptor subunit alpha-7 (Homo sapiens) (UniProt P36544); experiment: Antagonist activity at human alpha7 nAChR expressed in Xenopus oocytes assessed as inhibition of acetylcholine-induced effect at 1 uM incubated for 12 secs followed by compound washout measured after 181 secs by two-electrode voltage clamp technique; assay type: cell-based
[7] = target: T2, Neuronal acetylcholine receptor; alpha3/beta4 (Homo sapiens); experiment: Antagonist activity at human alpha3beta4 nAChR expressed in Xenopus oocytes at 1 uM incubated for 8 secs followed by compound washout measured after 241 secs by two-electrode voltage clamp technique; assay type: cell-based
[8] = target: T2, Neuronal acetylcholine receptor; alpha3/beta4 (Homo sapiens); experiment: Agonist activity at human alpha3beta4 nAChR expressed in Xenopus oocytes at 1 uM incubated for 8 secs followed by compound washout measured after 241 secs by two-electrode voltage clamp technique; assay type: cell-based
[9] = target: Neuronal acetylcholine receptor subunit alpha-7 (Homo sapiens) (UniProt P36544); experiment: Agonist activity at human alpha7 nAChR expressed in Xenopus oocytes at 1 uM incubated for 12 secs followed by compound washout measured after 181 secs by two-electrode voltage clamp technique; assay type: cell-based
[10] = target: T3, Nicotinic acetylcholine receptor alpha1/beta1/epsilon/delta (Mus musculus); experiment: Agonist activity at mouse muscle alpha1beta1epsilondelta nAChR expressed in Xenopus oocytes at 10 uM incubated for 8 secs followed by compound washout measured after 241 secs by two-electrode voltage clamp technique; assay type: cell-based
[11] = target: T1, Neuronal acetylcholine receptor; alpha4/beta2 (Homo sapiens); experiment: Partial agonist activity at human alpha4beta2 nAChR expressed in Xenopus oocytes at 10 uM incubated for 8 secs followed by compound washout measured after 241 secs by two-electrode voltage clamp technique; assay type: cell-based
[12] = target: T3, Nicotinic acetylcholine receptor alpha1/beta1/epsilon/delta (Mus musculus); experiment: Agonist activity at mouse muscle alpha1beta1epsilondelta nAChR expressed in Xenopus oocytes at 1 uM incubated for 8 secs followed by compound washout measured after 241 secs by two-electrode voltage clamp technique; assay type: cell-based
[13] = Displacement of [3H]epibatidine from Torpedo californica electroplax (alpha1)2beta1gammadelta nAChR after 90 mins by liquid scintillation counting analysis; parameters: species or system Tetronarce californica
[14] = Displacement of [3H]epibatidine from calf adrenal alpha3beta4 nAChR after 90 mins by liquid scintillation counting analysis; parameters: species or system Bos taurus

Chain of Neuronal acetylcholine receptor subunit alpha-7 (Homo sapiens) (P36544 whole entry): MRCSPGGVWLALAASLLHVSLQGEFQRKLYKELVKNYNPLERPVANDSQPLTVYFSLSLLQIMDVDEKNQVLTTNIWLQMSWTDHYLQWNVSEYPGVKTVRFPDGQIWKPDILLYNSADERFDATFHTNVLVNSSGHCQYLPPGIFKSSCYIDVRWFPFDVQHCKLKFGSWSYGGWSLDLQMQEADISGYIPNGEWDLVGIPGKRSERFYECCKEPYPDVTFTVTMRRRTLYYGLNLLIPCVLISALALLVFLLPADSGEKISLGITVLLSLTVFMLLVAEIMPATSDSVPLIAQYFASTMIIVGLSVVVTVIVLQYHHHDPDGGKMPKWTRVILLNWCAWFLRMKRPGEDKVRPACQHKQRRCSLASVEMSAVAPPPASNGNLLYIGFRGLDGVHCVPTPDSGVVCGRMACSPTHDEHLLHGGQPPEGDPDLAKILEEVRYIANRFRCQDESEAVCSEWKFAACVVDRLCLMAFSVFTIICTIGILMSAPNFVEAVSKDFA
Chain of Neuronal acetylcholine receptor; alpha4/beta2 (P09483 whole entry): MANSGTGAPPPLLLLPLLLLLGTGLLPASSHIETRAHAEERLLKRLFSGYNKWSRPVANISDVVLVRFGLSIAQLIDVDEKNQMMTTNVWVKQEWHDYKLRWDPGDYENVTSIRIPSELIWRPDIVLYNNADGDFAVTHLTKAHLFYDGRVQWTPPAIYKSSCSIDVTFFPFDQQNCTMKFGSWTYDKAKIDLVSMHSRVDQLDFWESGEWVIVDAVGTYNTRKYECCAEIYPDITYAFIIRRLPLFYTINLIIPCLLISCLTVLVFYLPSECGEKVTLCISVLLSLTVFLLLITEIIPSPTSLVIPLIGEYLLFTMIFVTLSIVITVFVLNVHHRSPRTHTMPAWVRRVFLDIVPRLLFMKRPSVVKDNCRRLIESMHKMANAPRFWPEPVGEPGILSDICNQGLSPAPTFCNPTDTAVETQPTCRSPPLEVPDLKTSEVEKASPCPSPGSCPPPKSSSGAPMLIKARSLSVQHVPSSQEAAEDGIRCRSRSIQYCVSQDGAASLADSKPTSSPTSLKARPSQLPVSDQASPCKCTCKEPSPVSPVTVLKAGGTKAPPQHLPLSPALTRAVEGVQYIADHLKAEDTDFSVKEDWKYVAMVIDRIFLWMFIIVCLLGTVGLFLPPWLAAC
Chain of Neuronal acetylcholine receptor; alpha4/beta2 (P12390 whole entry): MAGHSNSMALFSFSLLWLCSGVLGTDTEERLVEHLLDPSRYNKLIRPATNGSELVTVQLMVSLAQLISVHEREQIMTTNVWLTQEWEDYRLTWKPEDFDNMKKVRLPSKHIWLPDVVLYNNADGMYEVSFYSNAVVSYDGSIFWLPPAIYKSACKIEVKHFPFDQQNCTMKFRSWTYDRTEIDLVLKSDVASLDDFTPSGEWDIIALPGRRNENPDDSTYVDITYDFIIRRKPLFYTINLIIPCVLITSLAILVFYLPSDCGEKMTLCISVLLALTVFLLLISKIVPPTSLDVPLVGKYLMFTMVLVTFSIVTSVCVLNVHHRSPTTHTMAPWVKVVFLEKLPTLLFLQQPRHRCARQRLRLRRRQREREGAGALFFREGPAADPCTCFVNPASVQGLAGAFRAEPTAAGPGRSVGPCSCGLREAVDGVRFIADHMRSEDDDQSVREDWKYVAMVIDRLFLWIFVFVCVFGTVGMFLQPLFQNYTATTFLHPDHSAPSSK
Chain of Neuronal acetylcholine receptor subunit alpha-7 (Q05941 whole entry): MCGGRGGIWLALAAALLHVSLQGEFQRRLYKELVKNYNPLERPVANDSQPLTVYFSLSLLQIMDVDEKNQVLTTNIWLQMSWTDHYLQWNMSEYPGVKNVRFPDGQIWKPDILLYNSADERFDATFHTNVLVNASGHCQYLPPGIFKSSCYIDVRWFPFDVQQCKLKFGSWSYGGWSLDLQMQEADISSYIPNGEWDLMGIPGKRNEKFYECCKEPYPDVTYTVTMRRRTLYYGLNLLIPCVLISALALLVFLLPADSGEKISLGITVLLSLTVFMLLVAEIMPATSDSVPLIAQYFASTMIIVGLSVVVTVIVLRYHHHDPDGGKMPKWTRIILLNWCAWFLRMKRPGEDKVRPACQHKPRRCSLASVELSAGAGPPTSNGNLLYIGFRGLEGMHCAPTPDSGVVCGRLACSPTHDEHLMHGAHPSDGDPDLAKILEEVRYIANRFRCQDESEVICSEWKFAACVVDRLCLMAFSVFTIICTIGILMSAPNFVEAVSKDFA

Structure (SMILES) | Ki [1] [nM] | Ki [2] [nM] | Activity [3] | Activity [4] | inhibition [5] | inhibition [6] | Activity [7] | Activity [8] | Activity [9] | Activity [10] | Activity [11] | Activity [12] | Ki [13] [nM] | Ki [14] [nM]
O=C(Cc1ccccc1)N1C[C@@H]2CNC[C@@H](C2)C1 | 57.6 | > 10000 | Active | inactive | inactive | inactive | inactive | inactive | inactive | inactive | Active | inactive |  | 
O=C(Cc1c(F)c(F)c(F)c(F)c1F)N1C[C@@H]2CNC[C@@H](C2)C1 | > 5000 |  |  |  |  |  |  |  |  |  |  |  |  | 
O=C(C#Cc1ccccc1)N1C[C@@H]2CNC[C@@H](C2)C1 | 10.9 | > 5000 |  | inactive | inactive | inactive | inactive |  |  | inactive | Active |  | > 1000 | > 1000
Cc1cc(CC(=O)N2C[C@@H]3CNC[C@@H](C3)C2)on1 | 46.9 | > 1000 | Active |  | inactive | inactive | inactive | inactive | inactive |  |  | inactive |  | > 1000
O=C(/C=C/c1cccnc1)N1C[C@@H]2CNC[C@@H](C2)C1 | 32.6 | > 1000 | Active | inactive | inactive | inactive | inactive | inactive | inactive | inactive | Active | inactive | > 5000 | > 1000
COc1cccc(C#CC(=O)N2C[C@@H]3CNC[C@@H](C3)C2)c1 | 6.3 | > 1000 |  |  |  |  |  |  |  |  |  |  | > 5000 | > 1000
COc1ccccc1/C=C/C(=O)N1C[C@@H]2CNC[C@@H](C2)C1 | 172 |  |  |  |  |  |  |  |  |  |  |  | > 10000 | 
COc1ccc(/C=C/C(=O)N2C[C@@H]3CNC[C@@H](C3)C2)cc1 | 39.6 |  | Active | inactive | inactive | inactive | inactive | inactive | inactive | inactive | Active | inactive |  | 
O=C(/C=C/c1ccncc1)N1C[C@@H]2CNC[C@@H](C2)C1 | 1.03 | > 10000 | Active | inactive | inactive | inactive | inactive | inactive | inactive | inactive | Active | inactive | > 5000 | > 1000
COc1ccccc1C#CC(=O)N1C[C@@H]2CNC[C@@H](C2)C1 | 242 | > 1000 |  |  |  |  |  |  |  |  |  |  | > 5000 | > 1000
O=c1c(-c2cccnc2)ccc2n1C[C@@H]1CNC[C@H]2C1 |  |  |  |  |  |  |  |  |  |  |  |  | > 5000 | 
COc1cc(CCC(=O)N2C[C@@H]3CNC[C@@H](C3)C2)cc(OC)c1OC | 233 | > 10000 |  |  |  |  |  |  |  |  |  |  |  | > 5000
O=C(/C=C/c1cccs1)N1C[C@@H]2CNC[C@@H](C2)C1 | 96.9 | > 10000 |  |  |  |  |  |  |  |  |  |  |  | 2000
O=C(/C=C/c1cccc([N+](=O)[O-])c1)N1C[C@@H]2CNC[C@@H](C2)C1 | 38.9 |  |  |  |  |  |  |  |  |  |  |  | > 10000 | > 1000
O=C(COc1ccccc1Cl)N1C[C@@H]2CNC[C@@H](C2)C1 | 548 | > 5000 |  |  |  |  |  |  |  |  |  |  | > 5000 | > 5000
O=C(c1csc(-c2ccncc2)n1)N1C[C@@H]2CNC[C@@H](C2)C1 | > 1000 |  |  |  |  |  |  |  |  |  |  |  |  | 
O=c1c(-c2ccncc2)ccc2n1C[C@@H]1CNC[C@H]2C1 | 3.9 | > 10000 |  |  |  |  |  |  |  |  |  |  | > 10000 | 
O=C(/C=C/c1ccsc1)N1C[C@@H]2CNC[C@@H](C2)C1 | 57.1 | > 10000 |  | inactive | inactive | inactive | inactive |  |  | inactive | Active |  |  | 

Structure (SMILES) | Ki [1] [nM] | Ki [2] [nM] | Activity [3] | Activity [4] | inhibition [5] | inhibition [6] | Activity [7] | Activity [8] | Activity [9] | Activity [10] | Activity [11] | Activity [12] | Ki [13] [nM] | Ki [14] [nM]
O=C(C#Cc1cccc2ccccc12)N1C[C@@H]2CNC[C@@H](C2)C1 | 46 | > 1000 |  |  |  |  |  |  |  |  |  |  | > 5000 | > 1000
O=c1c(-c2ccccc2)ccc2n1C[C@@H]1CNC[C@H]2C1 | 128 | > 10000 |  |  |  |  |  |  |  |  |  |  | > 10000 | > 10000
O=c1cccc2n1C[C@@H]1CNC[C@H]2C1 [CYTISINICLINE] |  | 261 |  |  |  |  |  |  |  |  |  |  | 1300 | 18
Cc1ccc(C#CC(=O)N2C[C@@H]3CNC[C@@H](C3)C2)cc1 | 10.9 | > 1000 |  |  |  |  |  |  |  |  |  |  | > 5000 | > 1000
O=C(C#Cc1cccc(F)c1)N1C[C@@H]2CNC[C@@H](C2)C1 | 7.1 | > 1000 |  |  |  |  |  |  |  |  |  |  | > 5000 | > 1000
O=C(Cc1ccc2ccccc2c1)N1C[C@@H]2CNC[C@@H](C2)C1 | 10.2 | > 1000 |  | inactive | inactive | inactive | inactive |  |  | inactive | Active |  | > 5000 | > 1000
O=C(CCc1ccccc1)N1C[C@@H]2CNC[C@@H](C2)C1 | 52.5 | > 10000 | Active | inactive | inactive | inactive | inactive | inactive | inactive | inactive | Active | inactive |  | 396
O=C(/C=C/c1cccc(Cl)c1)N1C[C@@H]2CNC[C@@H](C2)C1 | 23.7 | > 10000 |  | inactive | inactive | inactive | inactive |  |  | inactive | Active |  |  | 
O=C(/C=C/c1cccc2ccccc12)N1C[C@@H]2CNC[C@@H](C2)C1 | 297 | > 1000 |  |  |  |  |  |  |  |  |  |  | > 5000 | > 5000
O=C(/C=C/c1ccco1)N1C[C@@H]2CNC[C@@H](C2)C1 | 288 | > 1000 |  |  |  |  |  |  |  |  |  |  | > 5000 | > 1000
O=c1c(-c2ccc3c(c2)OCO3)ccc2n1C[C@@H]1CNC[C@H]2C1 | 110 | > 10000 |  |  |  |  |  |  |  |  |  |  | > 10000 | > 10000
O=C(/C=C/c1ccc(F)cc1)N1C[C@@H]2CNC[C@@H](C2)C1 | 20.7 | > 5000 |  |  | inactive | inactive | inactive |  |  | inactive | Active |  | > 10000 | > 5000
COc1ccc(C#CC(=O)N2C[C@@H]3CNC[C@@H](C3)C2)cc1 | 7.8 | > 1000 |  |  |  |  |  |  |  |  |  |  | > 5000 | > 1000
O=C(/C=C/c1cccc(Br)c1)N1C[C@@H]2CNC[C@@H](C2)C1 | 24.6 | > 10000 |  |  |  |  |  |  |  |  |  |  |  | 
O=C(CCc1cccnc1)N1C[C@@H]2CNC[C@@H](C2)C1 | 39 | > 5000 |  | inactive | inactive | inactive | inactive |  |  | inactive | Active |  | > 5000 | > 5000
O=C(c1ccccc1)N1C[C@@H]2CNC[C@@H](C2)C1 |  |  |  |  |  |  |  |  |  |  |  |  | > 10000 | > 5000
O=C(c1ccc(-c2ccccc2)cc1)N1C[C@@H]2CNC[C@@H](C2)C1 |  |  |  |  |  |  |  |  |  |  |  |  |  | 1090

Source: ChEMBL document CHEMBL3091445, “The 3,7-diazabicyclo[3.3.1]nonane scaffold for subtype selective nicotinic acetylcholine receptor ligands. Part 2: carboxamide derivatives with different spacer motifs” (Bioorg Med Chem, 2013)
